Rows were chosen to be rich in hits. Some 1.3% of all compounds tested hit in one or more screens of this group.
NR2E3 ag-1 = agonists of human nuclear receptor NR2E3 | Q9Y5X4 | inhibition of corepressor binding, % at 4.78 µM | GST-NR2E3/biotin-RetCOR TR-FRET, 1536-well | AID 2300 | 320,000 tested, 0.12% active;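 active = percent inhibition above the cutoff of mean plus 3 SD of all tested compounds, set per screening campaign, cut at about 20% in these data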;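 note: 0% = DMSO wells and 100% = biotin wells as full block of FRET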
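System: GST-tagged NR2E3 plus biotinylated RetCOR corepressor; Amount: 1.35 nM GST-tagged NR2E3 final; Dosing: single nominal compound dose of 4.8 µM; Schedule: 5 h incubation at 4 °C; Technique: TR-FRET with europium anti-GST and streptavidin-D2, 340 nm excitation; Controls: biotin wells as high control, 0.6% DMSO wells as low control.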
NR2E3 ag-2 = human photoreceptor-specific nuclear receptor agonism | 360,000 tested, 0.35% active | CHO-S Gal4-NCOR/VP16-NR2E3 two-hybrid, luciferase | inhibition of corepressor binding, % at 3.98 µM | AID 602229;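 active = inhibition above the mean of all tested compounds plus 3 SD, cut at about 70% in these data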;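 note: 0% = DMSO with NR2E3 transfected cells and 100% = cells lacking NR2E3 construct; higher means lower luciferase signal from less NR2E3 corepressor binding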
PGE2 EP2 inh = inhibitors of human EP2 prostaglandin E2 receptor; AID 1422; inhibition, % at 25 µM; C6 glioma cells expressing human EP2, cAMP TR-FRET; cells stimulated with saturating PGE2; 260,000 tested, 0.52% active;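 active = percent inhibition above 40 after rounding to a whole number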;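 note: rat C6 glioma host cells with rolipram phosphodiesterase inhibitor present; the protocol text gives 20 µM as final concentration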
Target sequence (P43116 whole entry, looked up): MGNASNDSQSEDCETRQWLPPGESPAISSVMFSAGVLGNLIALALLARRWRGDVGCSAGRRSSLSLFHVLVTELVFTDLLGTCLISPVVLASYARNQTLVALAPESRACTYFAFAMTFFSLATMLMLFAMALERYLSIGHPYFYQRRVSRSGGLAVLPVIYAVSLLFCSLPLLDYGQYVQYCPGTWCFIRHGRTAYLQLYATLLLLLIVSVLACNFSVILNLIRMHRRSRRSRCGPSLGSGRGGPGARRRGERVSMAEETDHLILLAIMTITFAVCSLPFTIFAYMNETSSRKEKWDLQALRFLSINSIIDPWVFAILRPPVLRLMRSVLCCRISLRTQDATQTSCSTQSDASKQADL
JMJD2C inh = human JMJD2C demethylase inhibition; Q9H3R0; GST-JMJD2C(1-420) H3K9me3 demethylation, DELFIA europium; inhibition, % at 2.35 µM; 330,000 tested, 0.069% active; AID 2099;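 active = more than half of a compound's replicate wells show inhibition beyond 50%, single wells judged on their own value; inconclusive = some, but no more than half, of replicates pass 50% inhibition; inactive = no replicate passes 50% inhibition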;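 note: signal counts dimethyl H3K9 product captured on neutravidin plate; 0% = median of DMSO wells and 100% = 0.3 times that DMSO median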
Target sequence (Q9H3R0 1-420 limits assumed): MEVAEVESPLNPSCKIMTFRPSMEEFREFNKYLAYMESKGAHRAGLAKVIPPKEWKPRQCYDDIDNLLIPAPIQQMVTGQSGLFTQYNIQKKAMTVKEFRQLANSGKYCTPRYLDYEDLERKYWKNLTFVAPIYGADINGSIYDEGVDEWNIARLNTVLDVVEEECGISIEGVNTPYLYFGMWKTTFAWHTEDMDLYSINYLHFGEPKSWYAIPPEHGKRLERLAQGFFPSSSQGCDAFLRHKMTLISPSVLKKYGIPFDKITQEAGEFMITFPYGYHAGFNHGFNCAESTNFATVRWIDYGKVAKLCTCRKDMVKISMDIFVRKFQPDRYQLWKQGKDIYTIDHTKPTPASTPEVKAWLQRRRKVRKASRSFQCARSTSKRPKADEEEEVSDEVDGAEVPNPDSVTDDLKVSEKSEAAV
EP2 mod = modulates human prostaglandin E2 receptor EP2 signaling; P43116; EP2-expressing cells, cAMP HTRF FRET, PGE2 co-stimulation; induction, % at 25 µM; 260,000 tested, 0.83% active; AID 940;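 active = compounds whose cAMP rise, as percent of the full-agonist control response, exceeds 60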;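 note: rat C6 glioma line stably carrying human EP2 under a CMV promoter; the protocol text gives 20 µM as final concentration; 100% = response of wells given 1 µM PGE2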
Furin inh = human furin inhibition; P09958; purified furin, fluorogenic substrate cleavage; inhibition, % at 20 µM or 30 µM; 220,000 tested, 0.061% active; AID 463115; in the data active = inhibition above about 25%
NR2E3 ag confirm = confirmation of human NR2E3 agonists; shares compounds with NR2E3 ag-2; CHO-S mammalian two-hybrid NR2E3-NCOR, luciferase luminescence; inhibition, % at 3.98 µM; 2,300 tested, 51% active;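 active = average inhibition above a cutoff equal to the mean inhibition of all tested compounds plus one SD, cut at about 70% in these data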;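 note: 0% = DMSO in NR2E3 cells and 100% = DMSO in cells lacking NR2E3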
GAL4-VP16 luc = reduces GAL4-VP16 reporter signal in NR2E3 counterscreen | shares compounds with NR2E3 ag-2 | CHO-S GAL4-VP16 luciferase reporter, luminescence | inhibition, % at 3.98 µM | 2,300 tested, 29% active | AID 624379;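 active = mean inhibition above a cutoff equal to the average over all tested compounds plus one standard deviation, cut at about 70% in these data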;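 note: luciferase from a UAS reporter driven by GAL4-VP16 transactivation; 0% = DMSO with VP16-transfected cells and 100% = DMSO with cells lacking VP16; higher means less reporter light so more repression of VP16 activity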
The depositor's hits bear a star; i = inactive; ? = inconclusive; . = no result shown.

SMILES | NR2E3 ag-1 | NR2E3 ag-2 | PGE2 EP2 inh | JMJD2C inh | EP2 mod | Furin inh | NR2E3 ag confirm | GAL4-VP16 luc
Cc1cc(Br)ccc1NC(=O)CN(C)C(=O)C1CCN(c2ncnc3sc(C)c(C)c23)CC1 | . | 62 | . | . | . | . | 26 | 41
Cc1oc(-c2ccc(Cl)cc2)nc1CN1CCCC(C(=O)NC2CC2)C1 (stereo unspecified) | 4 | 14 | . | 0 | . | . | . | .
CC1OC2CC(=O)OC2C2=C1C(=O)c1c(O)cccc1C2=O (stereo unspecified) | . | 101* | . | . | . | . | 98* | 98*
Cc1ccc(OCC(=O)Oc2c(C)cccc2C)cc1 | 1 | -29 | . | 0 | . | . | . | .
COc1cnc(-c2ccccn2)nc1Sc1ccccc1Cl | -5 | 91* | 4 | -6 | -2 | -17 | 90* | 25
CC(=O)C1CCC2C3CC(C)C4(O)CC(=O)CCC4(C)C3C(O)CC12C (stereo unspecified) | . | -29 | . | . | . | . | . | .
CCn1c(C(CC(C)C)NC(=O)c2ccco2)nc2cccnc21 (stereo unspecified) | . | . | 8 | . | 18 | . | . | .
O=C(c1cccc(S(=O)(=O)N2CCN(c3ccc(F)cc3)CC2)c1)N1CCCCCCC1 | 0 | 52 | . | -1 | . | . | 43 | 43
c1ccc(-c2nnc3sc(CN4CCc5ccccc54)cn23)cc1 | -1 | 51 | 11 | 6 | -21 | -18 | 30 | 12
Cc1nnc(Sc2nc3c(c(=O)n(C)c(=O)n3C)n2Cc2ccccc2Cl)s1 | 2 | 11 | 1 | -21 | . | -8 | . | .
COc1ccccc1CNc1nc(Nc2ccccc2OC)c2sccc2n1 | . | 57 | . | . | . | . | 54 | 43
COc1ccc(-c2nc3ncccn3c2Nc2ccccc2)cc1 | -4 | -34 | 16 | 3 | -79 | -23 | . | .
CC1(c2ccccc2)CC(C)(C)N(C(N)=O)c2ccccc21 (stereo unspecified) | 3 | 2 | . | -11 | . | . | . | .
CCC(C)Sc1nc2c(c(=O)[nH]c(=O)n2C)n1Cc1ccc(Cl)cc1 (stereo unspecified) | 0 | 19 | 7 | -14 | 51 | -18 | . | .
CC(=O)Nc1ccc(C(=O)CSc2nnc3c4c5c(sc4nc(C(C)C)n23)CCCC5)cc1 | . | . | 16 | . | 20 | . | . | .
COc1ccccc1CNC(=O)Cn1ncc2cccn2c1=O | . | . | 3 | . | -50 | . | . | .
COc1ccc(NS(=O)(=O)c2ccc(NC(=O)C3CC3)cc2)cc1 | 4 | 52 | . | 23 | . | . | 27 | 42
Cc1ccccc1S(=O)(=O)N1[C@@H](c2ccc(Cl)cc2)C(C(=O)O)=CC[C@H]1c1ccc(Cl)cc1 | . | 65 | . | 1 | . | . | 27 | 19
CCCn1c(SCC(=O)Nc2ccc(F)cc2)nnc1-c1ccoc1C | . | . | 13 | . | 6 | . | . | .
Cc1csc(NC(=O)c2ccc(Cn3nc(C)c(Br)c3C)o2)n1 | -2 | 78* | . | -12 | . | . | 73* | 62
COc1ccccc1NC(=S)NN=C(C)c1ccccn1 | . | 78* | . | . | . | . | -26 | -1
N#CC(C(=S)Nc1ccccc1)c1nc2ccccc2[nH]1 (stereo unspecified) | 3 | 78* | 5 | 4 | -9 | -17 | -12 | -15
Cc1[nH]oc(=O)c1N=Nc1ccccc1 | -3 | 75* | 5 | 0 | 18 | 4 | -12 | -13
C=CCn1c(O)c(N=NC(=S)Nc2ccccc2C)c2cc(S(=O)(=O)N3CCOCC3)ccc21 | 1 | 63 | 5 | -4 | 9 | -19 | 23 | 26
CCOC(=O)C1CCN(C(=O)c2cc3sccc3n2Cc2ccccc2)CC1 | . | . | 6 | . | -13 | . | . | .
SMILES | NR2E3 ag-1 | NR2E3 ag-2 | PGE2 EP2 inh | JMJD2C inh | EP2 mod | Furin inh | NR2E3 ag confirm | GAL4-VP16 luc
CCn1c(C)cc2cc(NS(=O)(=O)c3ccc4[nH]c(=O)[nH]c(=O)c4c3)ccc21 | . | . | 6 | . | -16 | . | . | .
CC(=O)NC1(c2ccc(F)cc2)CCN(CC(=O)Nc2c(C)n[nH]c2C)CC1 | . | . | . | . | -7 | . | . | .
Cc1nnc(SCc2ccc(C(C)(C)C)cc2)n(N)c1=O | . | . | 8 | . | 8 | . | . | .
CCN(CC)C(=O)c1sc(NC(=O)c2ccoc2C)c(C(=O)OC)c1C | 4 | 3 | 17 | 2 | 2 | -3 | . | .
O=C(CCn1c(=O)oc2ccccc21)N1CCCC1c1nc2ccccc2[nH]1 (stereo unspecified) | . | . | . | . | 7 | . | . | .
O=C(Nc1ccc(OC(F)(F)F)cc1)c1ccc2nc[nH]c2c1 | -2 | -29 | . | 5 | . | . | . | .
CC(=O)OCc1ccc(CN2CCc3c(nc(N4CCCCC4)[nH]c3=O)C2)o1 | . | . | . | . | -31 | . | . | .
CCc1c(C)sc2nc(C(C)C)nc(SCC(=O)Nc3nc(C)cs3)c12 | . | . | 13 | . | 31 | . | . | .
CN(C)S(=O)(=O)N1CCC[C@@H](Cn2nc(-c3cccs3)ccc2=O)C1 | . | . | 3 | . | -22 | . | . | .
CCc1nn(CC(=O)N2CC(C)CC(C)C2)c(=O)c2cc3ccsc3n12 (stereo unspecified) | . | . | . | . | -38 | . | . | .
Cc1cc(C)cc(NC(=O)CCc2nc3sc4c(c3c(=O)[nH]2)CCCC4)c1 | 1 | 84* | . | -10 | . | . | 96* | 16
COc1ccc(NC(=O)c2ccc(-c3ccccc3)cc2)cc1NS(=O)(=O)c1ccc(F)cc1 | 0 | 69 | 7 | -4 | 4 | -17 | -5 | 21
CCCN(Cc1cc2cc(OC)ccc2[nH]c1=O)C(=O)c1ccccc1 | . | . | 9 | . | -69 | . | . | .
COc1cccc(CN(C)C(=O)c2cccc(S(=O)(=O)N3CCN(c4ccccc4)CC3)c2)c1OC | . | 55 | . | . | . | . | 81* | 58
Cc1ccc(C)c(OCCn2cc(C(=O)O)c3ccccc32)c1 | -1 | -26 | 5 | 0 | -1 | -29 | . | .
CC(C)CC1NC(=O)C(CCCN)NC(=O)C(C(C)C)NC(=O)C2CCCN2C(=O)C(Cc2ccccc2)NC(=O)C(CC(C)C)NC(=O)C(CCCN)NC(=O)C(C(C)C)NC(=O)C2CCCN2C(=O)C(Cc2ccccc2)NC1=O (stereo unspecified) | . | . | 11 | . | 34 | . | . | .
O=C1CCC(C(=O)OCC(=O)c2ccccc2)N1 (stereo unspecified) | 3 | -22 | 6 | -11 | 11 | -10 | . | .
Cn1c(=O)[nH]c(=O)c2c1nc(N)n2CCCc1ccccc1 | . | . | 11 | . | 36 | . | . | .
N#C/C(=N\Nc1ccc(Cl)cc1)C(=O)c1ccsc1 | 0 | 81* | 18 | -13 | -20 | -16 | 100* | 88*
C=CCn1c2cc(C)sc2c2cnn(CC(=O)OCC)c(=O)c21 | . | . | . | . | -5 | . | . | .
Cc1cc(C)c(Nc2cc(S(=O)(=O)O)c(N)c3c2C(=O)c2ccccc2C3=O)c(C)c1 | -22 | 23 | 16 | 17 | 30 | -10 | . | .
